From ChEMBL document CHEMBL4325869, “1,2,3,4-Tetrahydroisoquinoline/2H-chromen-2-one conjugates as nanomolar P-glycoprotein inhibitors: Molecular determinants for affinity and selectivity over multidrug resistance associated protein 1” (Eur J Med Chem, 2019)
pIC50: −log10 of the molar value.

Key:
[1] = target: T1, ATP-dependent translocase ABCB1 (Homo sapiens, UniProt P08183); test: Inhibition of MDR1 (unknown origin) expressed in MDCK cells assessed as reduction in calcein-AM efflux preincubated for 30 mins followed by calcein-AM addition measured after 30 mins by spectrofluorimetric method; type: cell-based
T1 sequence (P08183 whole entry): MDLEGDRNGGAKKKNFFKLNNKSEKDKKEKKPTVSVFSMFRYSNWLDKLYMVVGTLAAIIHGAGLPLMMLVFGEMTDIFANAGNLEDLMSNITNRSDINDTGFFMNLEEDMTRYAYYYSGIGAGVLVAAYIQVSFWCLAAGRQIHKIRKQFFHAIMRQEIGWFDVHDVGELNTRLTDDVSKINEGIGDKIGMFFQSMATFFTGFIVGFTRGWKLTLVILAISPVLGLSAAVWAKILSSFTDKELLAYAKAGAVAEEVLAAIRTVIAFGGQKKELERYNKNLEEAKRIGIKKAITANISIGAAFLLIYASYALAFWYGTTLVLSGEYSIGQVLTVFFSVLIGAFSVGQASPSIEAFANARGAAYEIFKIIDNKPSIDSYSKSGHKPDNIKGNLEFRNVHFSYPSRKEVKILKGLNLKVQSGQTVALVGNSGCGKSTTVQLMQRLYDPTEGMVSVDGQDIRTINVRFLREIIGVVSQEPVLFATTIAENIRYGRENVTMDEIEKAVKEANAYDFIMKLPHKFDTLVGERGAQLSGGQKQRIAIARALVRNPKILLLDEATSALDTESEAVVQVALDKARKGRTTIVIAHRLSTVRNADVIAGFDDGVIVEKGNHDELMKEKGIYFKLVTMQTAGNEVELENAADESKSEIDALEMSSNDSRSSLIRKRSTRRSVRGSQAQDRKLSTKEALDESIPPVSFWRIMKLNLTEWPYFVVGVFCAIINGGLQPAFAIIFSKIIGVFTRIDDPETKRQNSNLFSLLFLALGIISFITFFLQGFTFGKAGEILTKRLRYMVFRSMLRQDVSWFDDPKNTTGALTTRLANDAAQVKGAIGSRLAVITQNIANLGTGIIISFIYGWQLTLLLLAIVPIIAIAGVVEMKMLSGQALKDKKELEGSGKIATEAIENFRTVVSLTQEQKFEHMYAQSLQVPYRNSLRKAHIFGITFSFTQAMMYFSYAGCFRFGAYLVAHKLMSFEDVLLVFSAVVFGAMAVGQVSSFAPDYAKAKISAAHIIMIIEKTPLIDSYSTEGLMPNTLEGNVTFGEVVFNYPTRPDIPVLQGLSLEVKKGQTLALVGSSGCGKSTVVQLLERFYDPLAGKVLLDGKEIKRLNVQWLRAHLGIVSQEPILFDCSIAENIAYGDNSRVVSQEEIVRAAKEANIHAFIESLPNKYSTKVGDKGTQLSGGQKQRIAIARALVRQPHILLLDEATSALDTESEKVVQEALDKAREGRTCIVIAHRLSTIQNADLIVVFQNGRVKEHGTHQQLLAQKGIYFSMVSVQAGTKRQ

[2] = target: T1, ATP-dependent translocase ABCB1; test: Inhibition of MDR1 (unknown origin) expressed in MDCK cells assessed as potentiation of doxorubicin-induced cytotoxicity preincubated for 24 hrs followed by doxorubicin addition measured after 72 hrs by MTT assay; type: cell-based
In short: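 MDCK-MDR1 cells were seeded at 10,000/well, and compound was added at 0.1, 1 and 10 µM on day 2. On day 3 the medium was replaced with compound plus 10 µM doxorubicin. The 72 h run ended with MTT (0.5 mg/mL, 3 h, 37 °C) and DMSO solubilization, read at 570/630 nm. Growth is % of drug-free control, compared against doxorubicin alone by one-way ANOVA with Bonferroni post-hoc.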

[3] = system: MDCK; test: Cytotoxicity against MDCK cells expressing MDR1 assessed as reduction in cell viability at 10 uM after 72 hrs by MTT assay; type: ADME, cell-based, Canis lupus familiaris; settings: dog
In short: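 MDCK-MDR1 cells (DMEM high glucose, 10% FBS, 37 °C, 5% CO2) were seeded at 10,000/well. Compound was added at 0.1, 1 and 10 µM the next day. On day 3 the medium was replaced with compound alone, and the 72 h run ended with MTT (0.5 mg/mL, 3 h, 37 °C). Formazan was dissolved in DMSO and read at 570/630 nm. Viability is % of untreated control with solvent controls, from 2-3 independent experiments in triplicate.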

Row | SMILES | pIC50 [1] | inhibition (INH) [2] | Activity [3]
1 | COc1cc2c(cc1OC)CN(CC/C=C1\CCCc3c(OC)cccc31)CC2 | 5.92 | – | –
2 | Cc1c(C)c2ccc(OCCN3CCc4ccccc4C3)cc2oc1=O | 4.82 | – | –
3 | COc1cc2c(cc1OC)CN(CCCCOc1ccc3cc(-c4ccccc4)c(=O)oc3c1)CC2 | 6.39 | – | –
4 | COc1cc2c(cc1OC)CN(CCCCCOc1ccc3c(C)c(Cl)c(=O)oc3c1)CC2 | 6.34 | – | –
5 | Cc1c(C)c2ccc(OCCCCN3CCc4ccccc4C3)cc2oc1=O | 6.04 | – | –
6 | Cc1c(C)c2ccc(OCCCCCN3CCc4ccccc4C3)cc2oc1=O | 6.26 | Dose-dependent effect | Non-Toxic
7 | COc1cc2c(cc1OC)CN(Cc1cccc(COc3ccc4ccc(=O)oc4c3)c1)CC2 | 6.11 | – | –
8 | COc1cc2c(cc1OC)CN(C/C=C/COc1ccc3c(C)c(C)c(=O)oc3c1)CC2 | 6.00 | – | –
9 | COc1cc2c(cc1OC)CN(CCCCOc1ccc3c(C)c(Cl)c(=O)oc3c1)CC2 | 6.25 | – | –
10 | COc1cc2c(cc1OC)CN(CCCCCOc1ccc3cc(-c4ccccc4)c(=O)oc3c1)CC2 | 6.41 | Dose-dependent effect | Non-Toxic
11 | Cc1c(C)c2ccc(OCCCN3CCc4ccccc4C3)cc2oc1=O | 5.57 | – | –

More lines, in order of rising pIC50 [1], values ahead:

Row | pIC50 [1] | SMILES | inhibition (INH) [2] | Activity [3]
12 | 6.42 | COc1cc2c(cc1OC)CN(CCOc1ccc3c(C)c(C)c(=O)oc3c1)CC2 | – | –
13 | 6.48 | COc1cc2c(cc1OC)CN(CCCCCOc1ccc3c(c1)oc(=O)c1ccccc13)CC2 | – | –
14 | 6.55 | COc1cc2c(cc1OC)CN(CCCCCOc1ccc3c(C)c(Br)c(=O)oc3c1)CC2 | Dose-dependent effect | Non-Toxic
15 | 6.66 | COc1cc2c(cc1OC)CN(CCCCCCOc1ccc3c(C)c(C)c(=O)oc3c1)CC2 | – | –
16 | 6.66 | COc1cc2c(cc1OC)CN(CCCCCOc1ccc3c(C)c(-c4ccccc4)c(=O)oc3c1)CC2 | Dose-dependent effect | Non-Toxic
17 | 6.72 | COc1cc2c(cc1OC)CN(Cc1ccc(COc3ccc4c(C)c(C)c(=O)oc4c3)cc1)CC2 | – | –
18 | 6.72 | COc1cc2c(cc1OC)CN(CCc1ccc(COc3ccc4c(C)c(C)c(=O)oc4c3)cc1)CC2 | Dose-dependent effect | Non-Toxic
19 | 6.72 | COc1cc2c(cc1OC)CN(CCCOc1ccc3c(C)c(C)c(=O)oc3c1)CC2 | – | –
20 | 6.80 | COc1cc2c(cc1OC)CN(Cc1cccc(COc3ccc4c(C)c(C)c(=O)oc4c3)c1)CC2 | – | –
21 | 6.80 | COc1cc2c(cc1OC)CN(Cc1ccccc1COc1ccc3c(C)c(C)c(=O)oc3c1)CC2 | – | –
22 | 6.82 | COc1cc2c(cc1OC)CN(CCCCOc1ccc3c(C)c(C)c(=O)oc3c1)CC2 | – | –
23 | 7.15 | COc1cc2c(cc1OC)CN(CCCCCOc1ccc3c(C)c(C)c(=O)oc3c1)CC2 | Dose-dependent effect | Non-Toxic
